Among the data in the array DNA melting data of Ke et al. (doi:10.1101/2024.01.08.574731) are folding enthalpy and Tm values, retold here.

Data set [1] is described as follows: folding enthalpy; higher = less favourable; fluorescence melt of hairpins on a sequencing array, two-state fit. The conditions noted are these: sodium 0.088 M. In outline:
(§1)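 With Cy3 and quencher oligos annealed, library hairpins on a sequenced MiSeq flow cell were imaged for Cy3 fluorescence in 50 mM Na-HEPES pH 8.0, 25 mM NaCl, in 2.5 °C steps up to 60 °C. Melting temperature and folding enthalpy were derived from bootstrapped two-state fits of signals normalised to pre-quench Cy3 and to control constructs. Four replicates were combined by inverse variance, with fitted temperatures raised by 9.35 °C to match UV melts.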

The nature of data set [2]: melting temperature; fluorescence melt of hairpins on a sequencing array, two-state fit, raised by 9.35 °C to match UV melts. The following applies: sodium 0.088 M. In short, it runs like this: as §1

Regarding GGCACTTCGAAAGAAGCC (((..(((....)))))), in data set [1], the folding enthalpy is -9.16 kcal/mol. Further, the Tm in data set [2] came out at 32.2 °C.
The corresponding values for GGCAGACGAAAGTCAGCC (((.(((....))).))) are -32.8 kcal/mol and 64.4 °C.
As for GGCAGACGAAAGTCCGCC (((.(((....))).))), the folding enthalpy in data set [1] was -39.2 kcal/mol. Also, the Tm in data set [2] amounted to 60.2 °C.
For GGCAGAGGAAACTCCGCC (((.(((....))).))) the same measures were -28.1 kcal/mol and 47.5 °C.
Consider GGCAGAGGAAACTCTGCC (((((((....))))))), for which the folding enthalpy in data set [1] is -40.2 kcal/mol. In data set [2], the Tm was 67.6 °C.
Turning to GGCAGCGAAAGCTCAGCC ((((((....)))..))), the folding enthalpy in data set [1] was -18.4 kcal/mol. In addition, in data set [2], the Tm was 51 °C.
As to GGCAGCGAAAGCTCGCC ((((((....))).))), in data set [1], the folding enthalpy is -22.5 kcal/mol. Besides, the Tm in data set [2] was 61.4 °C.
The corresponding values for GGCAGCGAAAGCTCTGCC ((((((....)))..))) are -24.5 kcal/mol and 52.4 °C.
For GGCAGCGAAAGCTGAGCC ((((((....)))..))) the same measures were -14.1 kcal/mol and 51.9 °C.
For GGCAGCGAAAGCTTTGCC ((((((....)))..))) the same measures were -18.1 kcal/mol and 51.6 °C.
On to GGCAGCGGAAACACTGCC (((((.(....).))))), for which the folding enthalpy in data set [1] was -41 kcal/mol. The Tm in data set [2] was determined as 55.1 °C.
Regarding GGCAGGGAAACCTGCC ((((((....)))))), the folding enthalpy in data set [1] was -30.2 kcal/mol. For the same sequence, the Tm in data set [2] stood at 69.3 °C.
On to GGCAGGTCGAAAGACGCC (((..(((....)))))), for which the folding enthalpy in data set [1] was -24 kcal/mol. The Tm in data set [2] worked out at 53.5 °C.
The corresponding values for GGCAGTCGAAAGACGGCC (((.(((....))).))) are -36.4 kcal/mol and 67.8 °C.
With GGCATACCGAAAGGTGCC (((..(((....)))))), the folding enthalpy in data set [1] was -39.5 kcal/mol. In data set [2], the Tm was 53.3 °C.
The corresponding values for GGCATAGGAAACCATGCC (((((.(....).))))) are -30 kcal/mol and 48.7 °C.
As for GGCATCCCGAAAGGGGCC (((..(((....)))))), in data set [1], the folding enthalpy is -18.9 kcal/mol. Moreover, the Tm in data set [2] was 52.3 °C.
For the sequence GGCATCGAAAGATATGCC ((((((....)))..))), in data set [1], the folding enthalpy is -28.1 kcal/mol. Moreover, the Tm in data set [2] came out at 47.5 °C.
For GGCATCGAAAGATGAGCC ((((((....)))..))), in data set [1], the folding enthalpy was -17 kcal/mol. Further, the Tm in data set [2] was 44.1 °C.
GGCATCGAAAGATTGGCC ((((((....)))..))): the folding enthalpy in data set [1] is -22.2 kcal/mol. Further, the Tm in data set [2] stood at 44.2 °C.
GGCATGCCGAAAGGCGCC (((..(((....)))))): in data set [1], the folding enthalpy was -16 kcal/mol. Further, the Tm in data set [2] worked out at 57.5 °C.
Consider GGCATGGGAAACTGTGCC ((((..(....)..)))), for which the folding enthalpy in data set [1] is -29.8 kcal/mol. Besides, the Tm in data set [2] amounted to 48.2 °C.
Regarding GGCATTACGAAAGTAGCC (((..(((....)))))), the folding enthalpy in data set [1] is -21.8 kcal/mol. Further, the Tm in data set [2] was determined as 43.1 °C.
For the sequence GGCATTGAAAAATGCC ((((((....)))))), the folding enthalpy in data set [1] was -36.2 kcal/mol. The Tm in data set [2] worked out at 61.5 °C.
Take GGCATTGGAAACAATACC ((.((((....)))).)): in data set [1], the folding enthalpy was -25.4 kcal/mol. Further, in data set [2], the Tm is 36.6 °C.
Turning to GGCATTGGAAACAGTGTC (.((.((....)).)).), the folding enthalpy in data set [1] is -17 kcal/mol. Moreover, the Tm in data set [2] is 31.9 °C.
In the case of GGCATTGGAAACGATGCC (((((.(....).))))), the folding enthalpy in data set [1] was -42.5 kcal/mol. Moreover, the Tm in data set [2] worked out at 55.6 °C.
For the sequence GGCATTTCGAAAGAAGCC (((..(((....)))))), the folding enthalpy in data set [1] is -20.2 kcal/mol. Also, in data set [2], the Tm is 34.4 °C.
In the case of GGCCAACGAAAGTTGCC (((.(((....)))))), in data set [1], the folding enthalpy is -20 kcal/mol. The Tm in data set [2] was found to be 54.3 °C.
The corresponding values for GGCCACCGAAAGGTCGCC (((.(((....))).))) are -49.2 kcal/mol and 53.3 °C.
With GGCCACCGAAAGGTTGCC (((.(((....))).))), the folding enthalpy in data set [1] was -44.3 kcal/mol. The Tm in data set [2] is 58.1 °C.
The corresponding values for GGCCACGAAAGTGATGCC ((((((....)))..))) are -27.6 kcal/mol and 51 °C.
Turning to GGCCACGAAAGTGCAGCC ((((((....)))..))), the folding enthalpy in data set [1] is -19.9 kcal/mol. In addition, the Tm in data set [2] is 49.9 °C.
For the sequence GGCCACGAAAGTGTAGCC ((((((....)))..))), the folding enthalpy in data set [1] is -25 kcal/mol. For the same sequence, the Tm in data set [2] stood at 53.1 °C.
Regarding GGCCACGAAAGTGTCGCC ((((((....)))..))), the folding enthalpy in data set [1] was -21.3 kcal/mol. For the same sequence, the Tm in data set [2] was 50 °C.
Turning to GGCCACGGAAACACGGCC ((((..(....)..)))), in data set [1], the folding enthalpy was -32.5 kcal/mol. The Tm in data set [2] stood at 47.8 °C.
